≈ marks a conversion by molar mass, not a printed value. Calls of active or inactive are those of the source. No cut-off for these calls is given here.

The target in series [1] is T1, Casein kinase II subunit alpha (Homo sapiens, UniProt P68400). The series is described as follows: Inhibition of C-terminal Nano-Luc fused human CK2alpha expressed in HEK293 cells using NanoBRET NanoGlo substrate in presence of tracer K10 by NanoBRET assay. In kind it is cell-based. In general terms: In BRET a luciferase serves as donor, and the signal depends on an acceptor being close.
T1 sequence (P68400 whole entry, the tested form may be a part): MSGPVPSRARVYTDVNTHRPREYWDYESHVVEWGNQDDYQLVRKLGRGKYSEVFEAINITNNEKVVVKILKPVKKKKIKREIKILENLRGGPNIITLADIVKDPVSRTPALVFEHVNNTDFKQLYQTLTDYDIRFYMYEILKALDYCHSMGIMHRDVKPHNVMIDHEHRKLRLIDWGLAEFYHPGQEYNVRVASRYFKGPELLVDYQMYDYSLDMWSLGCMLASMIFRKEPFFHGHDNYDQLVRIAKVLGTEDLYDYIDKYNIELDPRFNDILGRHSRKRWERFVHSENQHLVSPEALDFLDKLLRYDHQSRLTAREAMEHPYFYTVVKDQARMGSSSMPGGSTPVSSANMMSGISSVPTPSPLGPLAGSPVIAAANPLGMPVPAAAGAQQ

For series [2], the target named is T2, Casein kinase II subunit alpha' (Homo sapiens, UniProt P19784). As to the kind of experiment: Inhibition of C-terminal Nano-Luc fused human CK2alpha' expressed in HEK293 cells using NanoBRET NanoGlo substrate in presence of tracer K5 by NanoBRET assay. The format is cell-based.
T2 sequence (P19784 whole entry, the tested form may be a part): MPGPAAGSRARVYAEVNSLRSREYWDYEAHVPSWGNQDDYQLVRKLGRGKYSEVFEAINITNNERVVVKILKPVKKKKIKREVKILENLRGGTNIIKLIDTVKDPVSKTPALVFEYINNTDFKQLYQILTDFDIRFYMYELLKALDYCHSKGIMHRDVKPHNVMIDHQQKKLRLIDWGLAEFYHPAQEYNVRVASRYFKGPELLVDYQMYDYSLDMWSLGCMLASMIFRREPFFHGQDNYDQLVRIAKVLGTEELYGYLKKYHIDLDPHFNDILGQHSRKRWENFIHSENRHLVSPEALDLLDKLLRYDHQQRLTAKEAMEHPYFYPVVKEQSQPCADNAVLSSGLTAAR
For series [3], the target named is T1, Casein kinase II subunit alpha. As to the kind of experiment: Inhibition of wild type human CK2alpha in presence of ATP by radiometric kinase assay.
In series [4] the target is T2, Casein kinase II subunit alpha'. As to the kind of experiment: Inhibition of wild type human CK2alpha' in presence of ATP by radiometric kinase assay.
Series [5] concerns the target Phosphatidylinositol 4-phosphate 5-kinase type-1 gamma (Homo sapiens) (UniProt O60331). As to the kind of experiment: Inhibition of wild type human PIP5K1C at 1 uM by DiscoverX scanMAX assay relative to control; values are per cent of control.
A short description of series [6]: Aqueous kinetic solubility of compound in PBS at pH 7.4 incubated for 24 hrs by Chemiluminescent nitrogen determination assay. Conditions: for solubility kinetic at 24 h: PBS, pH 7.4, read-out: Kinetic_solubility; for Kinetic_solubility: buffer, pH 7.4, 24 h. In kind it is physicochemical.
The test system of another series is RM-82. As to the kind of experiment: (§1) Antiproliferative activity against human RM-82 cells assessed as inhibition of cell proliferation at 1 uM incubated for 5 days by WST-1 assay. The format is functional. To be noted: time 5.0 day. A general note: Formazan colour is commonly taken as a measure of viable cells.
Another series concerns STA-ET-1. As to the kind of experiment: (§2) Antiproliferative activity against human STA-ET-1 cells assessed as inhibition of cell proliferation at 1 uM incubated for 5 days by WST-1 assay. To be noted: time 5.0 day. The format is functional. An outline of the steps:
(§3)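 Ewing sarcoma cell lines were exposed to a single 1 μM concentration for 5 days. Viability was reported as percent viability, as part of a preliminary single-dose screen.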

The next series deals with STA-ET-10. As to the kind of experiment: (§4) Antiproliferative activity against human STA-ET-10 cells assessed as inhibition of cell proliferation at 1 uM incubated for 5 days by WST-1 assay. The format is functional. To be noted: time 5.0 day. An outline of the steps: as §3
Series [7] is described as follows: as §1. Set-up: scale not given: the % may be the effect or the level left. To be noted: time 5 day. In kind it is functional.
Series [8] in a line: as §2. In kind it is functional. Set-up: scale not given: the % may be the effect or the level left. Conditions: time 5 day. An outline of the steps:
as §3

Series [9] can be described thus: as §4. Set-up: scale not given: the % may be the effect or the level left. Conditions: time 5 day. In kind it is functional. An outline of the steps:
as §3

Series [10] can be described thus: Permeability of compound incubated for 5 hrs by PAMPA based CLND assay. In kind it is ADME. (In general: In PAMPA a lipid-coated filter parts donor from acceptor wells.)
Another series relates to MDA-MB-231. As to the kind of experiment: Anticancer activity against human MDA-MB-231 cells assessed as cell growth inhibition at 2 to 10 uM incubated for 24 to 72 hrs by WST-1 assay. To be noted: dose 2-10 µM, time lower […], time upper 72.0 hrs.
Series [11] has as its target Death-associated protein kinase 2 (Homo sapiens, UniProt Q9UIK4). As to the kind of experiment: Inhibition of wild type human DAPK2 in presence of ATP by radiometric kinase assay.
Series [12] deals with T3, Homeodomain-interacting protein kinase 2 (Homo sapiens, UniProt Q9H2X6). The series is described as follows: Inhibition of wild type human HIPK2 in presence of ATP by radiometric kinase assay.
Target sequence in this assay (Q9H2X6 whole entry): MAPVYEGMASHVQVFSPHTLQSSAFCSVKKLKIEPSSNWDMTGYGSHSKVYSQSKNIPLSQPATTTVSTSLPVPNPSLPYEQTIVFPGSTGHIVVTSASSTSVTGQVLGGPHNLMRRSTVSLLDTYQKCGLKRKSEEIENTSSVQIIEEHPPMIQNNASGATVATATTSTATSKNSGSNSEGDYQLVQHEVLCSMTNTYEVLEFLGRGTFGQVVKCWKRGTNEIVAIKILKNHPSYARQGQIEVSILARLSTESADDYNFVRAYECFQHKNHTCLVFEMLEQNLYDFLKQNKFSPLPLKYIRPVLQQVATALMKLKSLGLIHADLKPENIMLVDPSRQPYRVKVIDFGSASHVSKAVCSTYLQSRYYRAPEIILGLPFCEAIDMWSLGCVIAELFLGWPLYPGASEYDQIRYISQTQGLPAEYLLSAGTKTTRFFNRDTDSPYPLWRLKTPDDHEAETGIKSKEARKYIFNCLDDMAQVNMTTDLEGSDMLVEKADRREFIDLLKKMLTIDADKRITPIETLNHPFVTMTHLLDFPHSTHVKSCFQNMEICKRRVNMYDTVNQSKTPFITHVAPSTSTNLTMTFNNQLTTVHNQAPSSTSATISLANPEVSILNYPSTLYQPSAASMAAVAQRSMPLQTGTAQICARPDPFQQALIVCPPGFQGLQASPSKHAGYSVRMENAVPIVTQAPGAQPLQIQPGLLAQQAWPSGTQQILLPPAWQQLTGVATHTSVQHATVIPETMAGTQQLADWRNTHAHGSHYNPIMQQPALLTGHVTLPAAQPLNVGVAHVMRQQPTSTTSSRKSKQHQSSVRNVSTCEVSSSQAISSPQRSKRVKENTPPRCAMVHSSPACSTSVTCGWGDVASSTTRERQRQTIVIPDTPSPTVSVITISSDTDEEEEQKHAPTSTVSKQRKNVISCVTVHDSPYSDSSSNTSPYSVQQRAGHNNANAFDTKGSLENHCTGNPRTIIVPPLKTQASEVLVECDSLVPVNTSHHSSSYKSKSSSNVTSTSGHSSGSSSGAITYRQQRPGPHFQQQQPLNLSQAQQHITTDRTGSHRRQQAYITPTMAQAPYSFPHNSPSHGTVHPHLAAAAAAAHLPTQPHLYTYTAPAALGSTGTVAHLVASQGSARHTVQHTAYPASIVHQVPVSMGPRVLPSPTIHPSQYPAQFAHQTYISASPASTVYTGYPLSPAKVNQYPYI
Series [13] deals with AMO1. As to the kind of experiment: Antiproliferative activity against human AMO1 cells assessed as inhibition of cell proliferation at 1 uM incubated for 5 days by WST-1 assay. In kind it is functional. Set-up: scale not given: the % may be the effect or the level left. To be noted: time 5 day.
Series [14] has as its system L-363. The series is described as follows: Antiproliferative activity against human L-363 cells assessed as inhibition of cell proliferation at 1 uM incubated for 5 days by WST-1 assay. Conditions: time 5 day. Set-up: scale not given: the % may be the effect or the level left. The format is functional.
The target of series [15] is T3, Homeodomain-interacting protein kinase 2. The series is described as follows: Inhibition of wild type human HIPK2 at 1 uM by DiscoverX scanMAX assay relative to control; values are per cent of control.
Target sequence in this assay (Q9H2X6 whole entry, looked up): as the sequence (Q9H2X6 whole entry) above
The test system of series [16] is AMO1. As to the kind of experiment: Antiproliferative activity against pomalidomide resistant human AMO1 cells assessed as inhibition of cell proliferation at 1 uM incubated for 5 days by WST-1 assay. The format is functional. More on the design: scale not given: the % may be the effect or the level left. Conditions: time 5 day.
The subject of series [17] is L-363. As to the kind of experiment: Antiproliferative activity against carfilzomib-resistant human L-363 cells assessed as inhibition of cell proliferation at 1 uM incubated for 5 days by WST-1 assay. To be noted: time 5 day. Set-up: scale not given: the % may be the effect or the level left. In kind it is functional.
Series [18] deals with L-363. As to the kind of experiment: Antiproliferative activity against bortezomib-resistant human L-363 cells assessed as inhibition of cell proliferation at 1 uM incubated for 5 days by WST-1 assay. In kind it is functional. Set-up: scale not given: the % may be the effect or the level left. To be noted: time 5 day.
Series [19] in a line: Antiproliferative activity against human MUG-Chor1 cells assessed as inhibition of cell proliferation at 1 uM incubated for 5 days by WST-1 assay. More on the design: scale not given: the % may be the effect or the level left. The format is functional. Conditions: time 5 day.

Chain of Death-associated protein kinase 2 (Q9UIK4 whole entry): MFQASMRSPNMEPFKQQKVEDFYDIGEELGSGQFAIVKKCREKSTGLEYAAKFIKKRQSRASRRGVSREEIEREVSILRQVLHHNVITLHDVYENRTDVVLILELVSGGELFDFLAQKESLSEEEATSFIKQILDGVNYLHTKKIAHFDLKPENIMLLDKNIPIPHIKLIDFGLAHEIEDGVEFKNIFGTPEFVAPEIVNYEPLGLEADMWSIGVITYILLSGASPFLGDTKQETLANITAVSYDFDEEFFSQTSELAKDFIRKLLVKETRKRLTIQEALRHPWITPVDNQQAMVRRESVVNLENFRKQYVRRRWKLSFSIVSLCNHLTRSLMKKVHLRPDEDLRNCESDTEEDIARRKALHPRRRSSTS
Chain of Phosphatidylinositol 4-phosphate 5-kinase type-1 gamma (Homo sapiens) (O60331 whole entry): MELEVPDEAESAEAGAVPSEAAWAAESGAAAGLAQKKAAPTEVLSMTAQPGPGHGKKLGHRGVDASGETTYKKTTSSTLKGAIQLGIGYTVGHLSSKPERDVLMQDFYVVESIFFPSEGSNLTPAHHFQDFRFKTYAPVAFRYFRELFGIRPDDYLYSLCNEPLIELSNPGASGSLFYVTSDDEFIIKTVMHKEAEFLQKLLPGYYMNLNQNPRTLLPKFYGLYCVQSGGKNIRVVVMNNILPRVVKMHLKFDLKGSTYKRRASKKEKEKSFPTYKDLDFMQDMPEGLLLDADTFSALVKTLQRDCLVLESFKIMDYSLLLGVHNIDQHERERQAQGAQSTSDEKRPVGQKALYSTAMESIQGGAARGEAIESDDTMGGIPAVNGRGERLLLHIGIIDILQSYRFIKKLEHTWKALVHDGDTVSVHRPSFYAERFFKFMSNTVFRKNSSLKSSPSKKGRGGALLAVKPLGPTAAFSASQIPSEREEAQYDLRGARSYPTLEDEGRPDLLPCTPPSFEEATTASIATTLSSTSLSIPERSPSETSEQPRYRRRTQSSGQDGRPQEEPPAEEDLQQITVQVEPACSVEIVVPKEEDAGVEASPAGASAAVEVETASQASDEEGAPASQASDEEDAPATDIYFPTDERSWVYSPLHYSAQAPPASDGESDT

Turning to `O=C(O)c1ccc2c(c1)nc(NCc1ccccc1)c1ncccc12`, the IC50 in series [1], in [2], in [3] and in series [4] was > 10 µM throughout. The compound further gave a residual activity in series [5] of 15%.

In the case of `O=C(O)c1ccc2c(c1)nc(Nc1ccccc1)c1ncncc12`, the solubility kinetic at 24 h in series [6] was determined as 168 µM (≈ 53.2 µg/mL).

Take `O=C(O)c1ccc2c(c1)nc(NCc1ccccc1)c1ccncc12`: the solubility kinetic at 24 h in [6] was 202 µM (≈ 66.7 µg/mL).

With `COc1cccc(CCNc2nc3cc(C(=O)O)ccc3c3cnccc23)c1`, in series [6], the solubility kinetic at 24 h was found to be 180 µM (≈ 67.4 µg/mL).

Take `N#Cc1cccc(Nc2nc3cc(C(=O)O)ccc3c3cnccc23)c1`: in series [6], the Kinetic_solubility was 131.7 µM. Besides, the result in the series on RM-82, in the series on STA-ET-1 and with STA-ET-10 was inactive.

As to `O=C(O)c1ccc2c(c1)nc(NCCc1ccccc1)c1ccncc12`, in [6], the solubility kinetic at 24 h is 171 µM (≈ 58.9 µg/mL).

In series [6], `O=C(O)c1ccc2c(c1)nc(Nc1ccc3ccccc3c1)c1ccncc12` displayed a Kinetic_solubility of 32.8 µM.

Consider `O=C(O)c1ccc2c(c1)nc(NCCc1ccccc1)c1ncncc12`, for which the Kinetic_solubility in [6] amounted to 146.4 µM.

The compound `O=C(O)c1ccc2c(c1)nc(Nc1ccc(F)c(Cl)c1)c1ccncc12` registered a Kinetic_solubility in series [6] of 148.4 µM.

In the case of `O=C(O)c1ccc2c(c1)nc(Nc1ccccc1Cl)c1ncncc12`, the Kinetic_solubility in series [6] stood at 121.8 µM.

For `O=C(O)c1ccc2c(c1)nc(Nc1ccccc1)c1ccncc12`, the solubility kinetic at 24 h in [6] amounted to 184 µM (≈ 58.1 µg/mL).

As for `O=C(O)c1ccc2c(c1)nc(NCCc1cccc(F)c1)c1ccncc12`, the solubility kinetic at 24 h in series [6] turned out to be 188 µM (≈ 67.8 µg/mL).

In the case of `O=C(O)c1ccc2c(c1)nc(Nc1cccc(F)c1)c1ncncc12`, the solubility kinetic at 24 h in series [6] came out at 192 µM (≈ 64.2 µg/mL).

Regarding `COc1cccc(CCNc2nc3cc(C(=O)O)ccc3c3cncnc23)c1`, the solubility kinetic at 24 h in series [6] was determined as 152 µM (≈ 56.8 µg/mL).

Consider `N#Cc1cccc(Nc2nc3cc(C(=O)O)ccc3c3cncnc23)c1`, for which the Kinetic_solubility in series [6] was determined as 66.7 µM. Moreover, the result with RM-82, in the series with STA-ET-1 and with STA-ET-10 was inactive.

With `O=C(O)c1ccc2c(c1)nc(Nc1ccc(F)c(Cl)c1)c1ncncc12`, in series [6], the Kinetic_solubility turned out to be 49.1 µM.

On to `O=C(O)c1ccc2c(c1)nc(NCCc1cccc(Cl)c1)c1ncncc12`, for which the Kinetic_solubility in series [6] came out at 109.1 µM.

For `O=C(O)c1ccc2c(c1)nc(Nc1ccc3ccccc3c1)c1ncncc12`, in series [6], the Kinetic_solubility came to 54.3 µM.

As for `O=C(O)c1ccc2c(c1)nc(Nc1cccc(F)c1)c1ccncc12`, the solubility kinetic at 24 h in series [6] was 237 µM (≈ 78.9 µg/mL).

On to `O=C(O)c1ccc2c(c1)nc(Nc1ccc(Cl)cc1)c1ncncc12`, for which the solubility kinetic at 24 h in series [6] was 209 µM (≈ 73.3 µg/mL).

Consider `COc1cccc(Nc2nc3cc(C(=O)O)ccc3c3cnccc23)c1`, for which, in [6], the solubility kinetic at 24 h is 190 µM (≈ 65.8 µg/mL).

For `O=C(O)c1ccc2c(c1)nc(NCCc1cccc(F)c1)c1ncncc12`, the Kinetic_solubility in series [6] is 147 µM.

Regarding `O=C(O)c1ccc2c(c1)nc(Nc1ccc(Cl)cc1)c1ccncc12`, the Kinetic_solubility in series [6] is 25.3 µM.

In the case of `O=C(O)c1ccc2c(c1)nc(NCCc1cccc(Cl)c1)c1ccncc12`, in series [6], the solubility kinetic at 24 h amounted to 184 µM (≈ 69.5 µg/mL).

As for `O=C(O)c1ccc2c(c1)nc(Nc1cccc(Cl)c1)c1ccncc12` [SILMITASERTIB], in series [6], the Kinetic_solubility was found to be 277.1 µM. Moreover, the values for the Activity in [7], in series [8] and in series [9] were 63%, 21% and 63%, respectively. Further, in series [10], the permeability entry is reported as “Permeable”. For the same compound, in the series with MDA-MB-231, the result was Active.

With `O=C(O)c1ccc2c(c1)nc(NCc1ccccc1)c1ncncc12`, in series [6], the solubility kinetic at 24 h was found to be 211 µM (≈ 69.6 µg/mL). Also, the figures for the IC50 in series [11] and in series [12] were 1500 nM and 600 nM, respectively. Moreover, the figures for the Activity in the series with AMO1 [13] and in the series on L-363 [14] were 44% and 36%, respectively. Moreover, the result with RM-82, in the series with STA-ET-1 and in the series on STA-ET-10 was inactive. In addition, the permeability result in series [10] is on record as “Permeable”. The compound also displayed a residual activity in [15] of 30%.

On to `CCC(=O)Nc1cc(Nc2cc(NC3CC3)n3ncc(C#N)c3n2)ccc1C`, for which the Activity in the series on AMO1 [13] is reported as 9%; with AMO1 [16], 9%; with L-363 [14], 9%; in the series on L-363 [17], 9%; in the series on L-363 [18], 9%; in [19], 55%. The outcome in the series with STA-ET-1 and in the series on STA-ET-10 was inactive.

What is called IC50 is the concentration that gives 50% inhibition. For orientation: residual activity means the activity still measured, relative to the control.

The values above are taken from ChEMBL document CHEMBL5252659, “Discovery of a Potent and Selective Naphthyridine-Based Chemical Probe for Casein Kinase 2” (ACS Med Chem Lett, 2023).
